This passage reports Ki and IC50 results from ChEMBL document CHEMBL1926621, “New potent 5-HT(2A) receptor ligands containing an N'-cyanopicolinamidine nucleus: Synthesis and in vitro pharmacological evaluation” (Eur J Med Chem, 2012).

One may read the Ki as the equilibrium dissociation constant of an inhibitor or competing ligand from its target. One may read the IC50 as the concentration that inhibits the measured activity by half.

For one assay, the target named is D(2) dopamine receptor (Rattus norvegicus, UniProt P61169). Nature of the assay: Displacement of [3H]spiperone from rat corpora striatum dopamine D2 receptor after 15 mins by liquid scintillation counting. Put shortly: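 Corpora striata membranes in Tris-HCl buffer containing NaCl, KCl, CaCl2, MgCl2, ascorbic acid and pargyline. [3H]spiperone 0.4 nM final, 3 mg fresh tissue, incubated 15 min at 37 °C. GF/B filtration, scintillation counting. Six concentrations in triplicate. IC50 converted to Ki via Cheng-Prusoff.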
On the technique in general: Loss of bound radioactivity is the signal in a displacement assay; it reports binding, not function.

The target of assay [1] is T1, 5-hydroxytryptamine receptor 1A (Rattus norvegicus, UniProt P19327).
T1 sequence (P19327 whole entry): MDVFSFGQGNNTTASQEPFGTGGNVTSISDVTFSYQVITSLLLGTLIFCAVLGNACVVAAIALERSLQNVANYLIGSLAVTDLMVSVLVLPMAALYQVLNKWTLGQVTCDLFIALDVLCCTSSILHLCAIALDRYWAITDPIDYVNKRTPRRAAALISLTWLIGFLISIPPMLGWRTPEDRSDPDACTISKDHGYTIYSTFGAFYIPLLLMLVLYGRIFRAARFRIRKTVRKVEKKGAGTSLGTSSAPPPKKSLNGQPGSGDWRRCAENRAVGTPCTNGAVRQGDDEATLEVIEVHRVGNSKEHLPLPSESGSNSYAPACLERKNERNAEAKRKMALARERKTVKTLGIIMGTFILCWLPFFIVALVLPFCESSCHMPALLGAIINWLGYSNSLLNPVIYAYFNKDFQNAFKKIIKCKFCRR
In words: Displacement of [3H]-8-OH-DPAT from Sprague-Dawley rat brain cortex serotonin 5-HT1A receptor after 30 mins by liquid scintillation counting. Put shortly:
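Male Sprague-Dawley rat (180-220 g) cerebral cortex homogenized in 50 mM Tris-HCl pH 7.7, spun 50,000 g. [3H]-8-OH-DPAT 0.1 nM final, 30 min at 37 °C, GF/B filtration. Test compounds in ethanol or 5% DMSO, six concentrations in triplicate. IC50 by curve fitting, Ki by Cheng-Prusoff using Scatchard-derived KD.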

For assay [2], the target named is T2, 5-hydroxytryptamine receptor 2C (Rattus norvegicus, UniProt P08909).
T2 sequence (P08909 whole entry): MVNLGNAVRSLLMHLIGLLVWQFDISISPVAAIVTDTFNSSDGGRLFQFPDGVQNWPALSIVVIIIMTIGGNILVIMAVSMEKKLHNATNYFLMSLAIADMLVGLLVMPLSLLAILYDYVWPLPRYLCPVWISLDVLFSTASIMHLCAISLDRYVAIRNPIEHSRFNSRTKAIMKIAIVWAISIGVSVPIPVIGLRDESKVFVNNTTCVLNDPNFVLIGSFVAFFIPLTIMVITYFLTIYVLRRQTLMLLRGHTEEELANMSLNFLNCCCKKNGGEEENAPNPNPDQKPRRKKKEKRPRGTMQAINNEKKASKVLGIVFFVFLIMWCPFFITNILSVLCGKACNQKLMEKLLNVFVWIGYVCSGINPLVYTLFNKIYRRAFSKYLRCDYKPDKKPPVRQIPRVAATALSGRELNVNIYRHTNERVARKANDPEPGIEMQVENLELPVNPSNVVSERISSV
In words: Displacement of [3H]mesulergine from Sprague-Dawley rat brain cortex serotonin 5-HT2C receptor after 15 mins by liquid scintillation counting in presence of 5-HT2A blocker, spiperone. Put shortly: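 Male Sprague-Dawley rat frontal cortex membranes (Tris-HCl/EDTA/MgCl2 pH 7.4, ascorbate, pargyline). 100 nM spiperone in all tubes to block 5-HT2A sites. Mianserin defined nonspecific binding. 15 min at 37 °C, PEI-soaked glass fibre filtration. Six compound concentrations in triplicate. Ki by Cheng-Prusoff.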

For the next assay, the target named is D(1A) dopamine receptor (Rattus norvegicus, UniProt P18901). In words: Displacement of [3H]SCH-23390 from rat corpora striatum dopamine D1 receptor after 15 mins by liquid scintillation counting. Put shortly:
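Rat corpora striata homogenized in 50 mM Tris-HCl pH 7.7, spun twice at 50,000 g. Resuspended in Tris-HCl with NaCl, KCl, CaCl2, MgCl2, ascorbic acid and pargyline. 0.4 nM [3H]SCH-23390 final, 3 mg fresh tissue, 15 min at 37 °C. Nonspecific binding with piflutixol. Ki by Cheng-Prusoff from triplicate six-point curves.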

The target in assay [3] is 5-hydroxytryptamine receptor 2A (Rattus norvegicus, UniProt P14842). Nature of the assay: Displacement of [3H]ketanserin from Sprague-Dawley rat brain cortex serotonin 5-HT2A receptor after 15 mins by liquid scintillation counting. The gist of the method: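 Male Sprague-Dawley rat frontal cortex membranes in 50 mM Tris-HCl, 0.5 mM EDTA, 10 mM MgCl2 pH 7.4, with 0.1% ascorbate and pargyline. 0.4 nM [3H]ketanserin, 5 mg wet tissue, 15 min at 37 °C. Filtered on PEI-soaked glass fibre. Six compound concentrations in triplicate. IC50 converted to Ki by Cheng-Prusoff.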

For assay [4], the target named is T3, Adrenergic receptor alpha-2 (Rattus norvegicus, UniProt P22086+P19328+P22909).
T3 sequence (P22086 whole entry): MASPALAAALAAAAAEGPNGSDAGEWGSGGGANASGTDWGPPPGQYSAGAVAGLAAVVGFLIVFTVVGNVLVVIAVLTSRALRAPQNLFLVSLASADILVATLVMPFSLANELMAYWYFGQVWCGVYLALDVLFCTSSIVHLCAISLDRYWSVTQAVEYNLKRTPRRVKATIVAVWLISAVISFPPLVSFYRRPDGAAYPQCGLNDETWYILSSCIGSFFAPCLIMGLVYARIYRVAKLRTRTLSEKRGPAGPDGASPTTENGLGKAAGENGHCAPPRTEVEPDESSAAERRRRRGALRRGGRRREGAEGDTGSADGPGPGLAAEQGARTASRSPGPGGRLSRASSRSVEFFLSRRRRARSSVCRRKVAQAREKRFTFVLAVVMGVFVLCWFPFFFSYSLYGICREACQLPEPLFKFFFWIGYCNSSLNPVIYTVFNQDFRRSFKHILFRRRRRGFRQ
T3 sequence (P19328 whole entry): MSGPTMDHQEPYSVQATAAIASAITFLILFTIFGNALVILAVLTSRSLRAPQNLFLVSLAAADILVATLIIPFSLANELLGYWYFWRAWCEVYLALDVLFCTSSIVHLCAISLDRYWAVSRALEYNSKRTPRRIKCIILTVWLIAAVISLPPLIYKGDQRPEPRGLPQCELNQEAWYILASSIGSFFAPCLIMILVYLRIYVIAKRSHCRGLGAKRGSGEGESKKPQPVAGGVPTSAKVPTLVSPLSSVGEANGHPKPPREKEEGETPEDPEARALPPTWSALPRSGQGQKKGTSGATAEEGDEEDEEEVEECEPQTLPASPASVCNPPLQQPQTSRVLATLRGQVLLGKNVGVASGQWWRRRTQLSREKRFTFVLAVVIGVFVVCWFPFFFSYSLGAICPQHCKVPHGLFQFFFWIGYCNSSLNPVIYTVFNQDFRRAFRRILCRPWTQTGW
T3 sequence (P22909 whole entry): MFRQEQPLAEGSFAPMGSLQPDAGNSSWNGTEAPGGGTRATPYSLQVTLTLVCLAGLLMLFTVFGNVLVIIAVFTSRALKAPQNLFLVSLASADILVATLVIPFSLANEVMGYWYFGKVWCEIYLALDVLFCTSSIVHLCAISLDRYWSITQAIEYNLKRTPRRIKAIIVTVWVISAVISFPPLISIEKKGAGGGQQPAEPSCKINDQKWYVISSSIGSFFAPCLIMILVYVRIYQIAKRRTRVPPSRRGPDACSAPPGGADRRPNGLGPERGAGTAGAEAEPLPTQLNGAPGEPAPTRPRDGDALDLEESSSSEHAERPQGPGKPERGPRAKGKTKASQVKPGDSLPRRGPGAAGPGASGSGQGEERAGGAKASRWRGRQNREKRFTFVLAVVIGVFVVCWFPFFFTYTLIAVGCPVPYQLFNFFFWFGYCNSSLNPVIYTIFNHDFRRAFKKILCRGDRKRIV
Nature of the assay: Displacement of [3H]yohimbine from rat brain cortex adrenergic alpha2 receptor after 30 mins by liquid scintillation counting. The gist of the method:
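Cortex homogenized in 5 mM Tris-HCl, 5 mM EDTA pH 7.3, spun three times at 50,000 g, resuspended in 50 mM Tris-HCl, 0.5 mM EDTA pH 7.5. [3H]yohimbine 1 nM final, 10 mg fresh tissue, 30 min at 25 °C. Phentolamine defined nonspecific binding. Ki by Cheng-Prusoff.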

The target in assay [5] is T4, Adrenergic receptor alpha-1 (Rattus norvegicus, UniProt P15823+P23944+P43140).
T4 sequence (P15823 whole entry): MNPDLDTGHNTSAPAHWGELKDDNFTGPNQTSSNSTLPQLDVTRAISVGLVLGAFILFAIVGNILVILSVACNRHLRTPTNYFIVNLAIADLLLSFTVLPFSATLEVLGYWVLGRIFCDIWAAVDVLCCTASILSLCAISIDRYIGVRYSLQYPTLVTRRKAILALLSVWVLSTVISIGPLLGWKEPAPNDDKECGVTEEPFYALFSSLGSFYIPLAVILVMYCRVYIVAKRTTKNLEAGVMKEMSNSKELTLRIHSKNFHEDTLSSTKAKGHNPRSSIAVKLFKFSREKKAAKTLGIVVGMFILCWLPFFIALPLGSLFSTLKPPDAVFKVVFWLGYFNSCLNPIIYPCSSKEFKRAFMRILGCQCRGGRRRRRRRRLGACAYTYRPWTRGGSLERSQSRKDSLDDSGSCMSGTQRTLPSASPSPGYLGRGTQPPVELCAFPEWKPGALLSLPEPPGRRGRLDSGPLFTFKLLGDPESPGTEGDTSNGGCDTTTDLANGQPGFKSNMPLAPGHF
T4 sequence (P23944 whole entry): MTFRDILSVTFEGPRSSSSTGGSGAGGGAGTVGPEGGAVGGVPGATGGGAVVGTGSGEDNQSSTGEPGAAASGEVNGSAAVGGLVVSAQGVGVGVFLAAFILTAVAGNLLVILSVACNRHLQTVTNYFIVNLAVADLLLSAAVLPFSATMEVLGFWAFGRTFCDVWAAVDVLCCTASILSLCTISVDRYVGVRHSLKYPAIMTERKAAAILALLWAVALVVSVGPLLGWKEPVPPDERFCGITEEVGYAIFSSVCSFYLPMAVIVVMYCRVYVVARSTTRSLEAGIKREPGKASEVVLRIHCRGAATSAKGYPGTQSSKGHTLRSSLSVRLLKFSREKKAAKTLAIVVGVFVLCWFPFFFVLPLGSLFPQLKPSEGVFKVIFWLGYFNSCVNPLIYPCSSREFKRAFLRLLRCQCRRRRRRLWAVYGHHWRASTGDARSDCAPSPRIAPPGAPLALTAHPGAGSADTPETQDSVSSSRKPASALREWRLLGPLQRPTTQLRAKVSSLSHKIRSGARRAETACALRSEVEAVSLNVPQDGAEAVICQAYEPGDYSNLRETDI
T4 sequence (P43140 whole entry): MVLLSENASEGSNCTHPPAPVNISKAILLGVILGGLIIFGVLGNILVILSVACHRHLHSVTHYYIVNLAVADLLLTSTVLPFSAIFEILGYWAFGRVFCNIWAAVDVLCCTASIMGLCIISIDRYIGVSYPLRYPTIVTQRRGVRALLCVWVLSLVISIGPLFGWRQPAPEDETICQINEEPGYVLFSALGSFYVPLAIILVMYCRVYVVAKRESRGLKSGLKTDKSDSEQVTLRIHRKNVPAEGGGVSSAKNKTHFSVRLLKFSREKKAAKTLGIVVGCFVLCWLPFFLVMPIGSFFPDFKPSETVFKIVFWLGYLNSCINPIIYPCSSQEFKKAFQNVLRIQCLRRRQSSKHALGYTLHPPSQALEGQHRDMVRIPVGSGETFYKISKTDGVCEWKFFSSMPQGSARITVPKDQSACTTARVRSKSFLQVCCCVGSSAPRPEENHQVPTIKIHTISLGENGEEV
In words: Displacement of [3H]prazosin from rat brain cortex adrenergic alpha1 receptor after 30 mins by liquid scintillation counting. Put shortly: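 Brain cortex homogenized in 50 mM Tris-HCl pH 7.2, spun twice at 50,000 g, resuspended in Tris-HCl pH 7.4. 0.4 nM [3H]prazosin final, 10 mg fresh tissue, 30 min at 25 °C. Nonspecific binding with phentolamine. GF/B filtration. Ki by Cheng-Prusoff from six-point triplicate curves.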

5-hydroxytryptamine receptor 2A, sequence (P14842 whole entry): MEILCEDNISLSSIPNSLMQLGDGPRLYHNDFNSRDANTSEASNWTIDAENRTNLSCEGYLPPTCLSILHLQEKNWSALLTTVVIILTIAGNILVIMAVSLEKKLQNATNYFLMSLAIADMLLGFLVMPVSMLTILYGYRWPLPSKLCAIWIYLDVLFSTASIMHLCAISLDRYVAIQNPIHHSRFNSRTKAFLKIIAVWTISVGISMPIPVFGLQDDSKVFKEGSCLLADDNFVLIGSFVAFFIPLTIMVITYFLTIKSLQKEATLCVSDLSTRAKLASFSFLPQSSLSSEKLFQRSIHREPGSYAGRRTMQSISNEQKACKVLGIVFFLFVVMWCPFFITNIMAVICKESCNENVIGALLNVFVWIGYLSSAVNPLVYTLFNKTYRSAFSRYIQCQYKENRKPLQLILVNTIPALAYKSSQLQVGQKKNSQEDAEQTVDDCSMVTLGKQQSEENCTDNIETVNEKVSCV
D(2) dopamine receptor, sequence (P61169 whole entry): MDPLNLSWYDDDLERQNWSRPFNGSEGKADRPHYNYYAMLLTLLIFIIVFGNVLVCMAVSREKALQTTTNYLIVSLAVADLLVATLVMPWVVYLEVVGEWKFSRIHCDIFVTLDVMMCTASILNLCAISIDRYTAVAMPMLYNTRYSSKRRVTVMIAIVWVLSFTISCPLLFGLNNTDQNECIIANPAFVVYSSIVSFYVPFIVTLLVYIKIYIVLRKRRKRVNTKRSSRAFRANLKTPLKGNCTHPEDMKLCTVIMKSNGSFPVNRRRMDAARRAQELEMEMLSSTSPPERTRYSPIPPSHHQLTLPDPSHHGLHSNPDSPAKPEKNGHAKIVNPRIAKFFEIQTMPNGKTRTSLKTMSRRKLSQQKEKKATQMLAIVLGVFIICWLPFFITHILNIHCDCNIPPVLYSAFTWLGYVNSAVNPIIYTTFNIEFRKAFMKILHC
D(1A) dopamine receptor, sequence (P18901 whole entry): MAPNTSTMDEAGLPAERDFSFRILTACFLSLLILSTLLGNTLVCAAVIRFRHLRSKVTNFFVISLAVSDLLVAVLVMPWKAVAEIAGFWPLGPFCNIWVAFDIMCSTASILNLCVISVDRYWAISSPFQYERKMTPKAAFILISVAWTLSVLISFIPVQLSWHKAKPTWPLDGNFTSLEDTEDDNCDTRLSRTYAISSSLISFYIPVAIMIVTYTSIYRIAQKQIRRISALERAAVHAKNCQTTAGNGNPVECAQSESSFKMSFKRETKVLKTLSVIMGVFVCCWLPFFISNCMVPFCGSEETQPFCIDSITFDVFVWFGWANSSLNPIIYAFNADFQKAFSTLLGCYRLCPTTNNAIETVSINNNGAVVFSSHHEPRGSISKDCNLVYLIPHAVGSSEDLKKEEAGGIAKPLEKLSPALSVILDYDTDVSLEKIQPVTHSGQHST

Take `N#C/N=C(\NCCCN1CCN(Cc2ccc3c(c2)OCO3)CC1)c1ccccn1`: the Ki result is “Not Active” at D(2) dopamine receptor; more than 10000 nM in assay [1] (read-out: Ki); “Not Active” in assay [2]; “Not Active” on D(1A) dopamine receptor; 51.8 nM in assay [3] (read-out: Ki); 964 nM in assay [4].

In the case of `CCOCCN1CCN(CCCN/C(=N\C#N)c2ccccn2)CC1`, the inhibition constant (Ki) result in assay [1] was “Not Active”; in assay [2] (read-out: Ki), 597 nM; in assay [3] it was “Not Active”.

Take `N#C/N=C(\NCCCN1CCN(c2ccccc2Cl)CC1)c1ccccn1`: the Ki in assay [1] (read-out: Ki) was 170 nM; in assay [2], “Not Active”; in assay [3] (read-out: Ki), 27 nM.

For the molecule `COc1ccc(N2CCN(CCCN/C(=N\C#N)c3ccccn3)CC2)cc1`, the Ki at D(2) dopamine receptor (read-out: Ki) is more than 10000 nM; in assay [1] (read-out: Ki), 0.0842 nM; in assay [2], “Not Active”; at D(1A) dopamine receptor (read-out: Ki), more than 10000 nM; in assay [3] (read-out: Ki) it was more than 10000 nM; in assay [5], more than 10000 nM.

For the molecule `N#CNC(=NCCCN1CCN(c2cccc(Cl)c2)CC1)c1ccccn1`, the Ki is more than 10000 nM at D(2) dopamine receptor (read-out: Ki); 6.67 nM in assay [1] (read-out: Ki); 3.28 nM in assay [2] (read-out: Ki); more than 10000 nM on D(1A) dopamine receptor (read-out: Ki); 0.000185 nM in assay [3] (read-out: Ki). Also, the IC50 in assay [3] amounted to 0.00025 nM.

In the case of `N#C/N=C(\NCCCN1CCN(c2ccccc2C#N)CC1)c1ccccn1`, the Ki in assay [1] (read-out: Ki) was more than 10000 nM; in assay [2] (read-out: Ki), 28.8 nM; in assay [3] (read-out: Ki) it was 904 nM.

Consider `C=CCN1CCN(CCCN/C(=N\C#N)c2ccccn2)CC1`, for which the Ki result was “Not Active” in assay [1], more than 10000 nM in assay [2] (read-out: Ki) and “Not Active” in assay [3].

`COCCN1CCN(CCCN/C(=N\C#N)c2ccccn2)CC1`: the results for the Ki entry in assay [1], in assay [2] (read-out: Ki) and in assay [3] were “Not Active”, 389 nM and “Not Active”, respectively.
